Experimental findings from ChEMBL document CHEMBL4342435, “Synthesis of novel 4-Boc-piperidone chalcones and evaluation of their cytotoxic activity against highly-metastatic cancer cells” (Bioorg Med Chem Lett, 2020) are described below.

One series relates to LoVo. Briefly: Growth inhibition of human LoVo cells incubated for 72 hrs by CellTiter-Glo luminescent cell viability. Type of series: functional.
Series [1] in a line: Selectivity index, ratio of GI50 for human CCD-18Co cells to GI50 for human LoVo cells.
A short description of series [2]: Selectivity index, ratio of GI50 for human CCD-18Co cells to GI50 for human COLO205 cells.
Series [3] in a line: Cytotoxicity against human CCD-18Co cells assessed as reduction in cell viability incubated for 72 hrs by CellTiter-Glo luminescent cell viability. The series is classed as cell-based.
For series [4], the system named is COLO 205. The series is described as follows: Growth inhibition of human COLO205 cells incubated for 72 hrs by CellTiter-Glo luminescent cell viability. The series is classed as functional. The following applies: COLO 205, 72 h.
The test system of series [5] is COLO 205. The series is described as follows: Induction of apoptosis in human COLO205 cells at GI50 incubated for 24 hrs by Annexin V-FITC/Hoechst/propidium iodide staining based cell counting method (reference value: 10.7%). The series is classed as functional.
Series [6] deals with COLO 205. The series is described as follows: Induction of apoptosis in human COLO205 cells assessed as activation of caspases 7 at GI50 by fluorescent inhibitor probe FAM-DEVD-FMK staining based fluorescence assay (reference value: 15.3%). Type of series: functional. Set-up: scale not given: the % may be the effect or the level left. In a few lines:
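COLO-205 cells treated at the concentrations listed in the GI50 table. Active caspases 3 and 7 labelled with the fluorescent inhibitor probe FAM-DEVD-FMK and read by flow cytometry. Untreated negative control, camptothecin positive control. Triplicate (N=3), P<0.05 versus vehicle.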

A short description of series [7]: Inhibition of TNFalpha-induced NFkappaB activation in human HEK293 cells preincubated for 16 hrs followed by TNFalpha addition and measured after 6 hrs by luminescence based assay. Type of series: cell-based.
For series [8], the system named is PC-3. The series is described as follows: Growth inhibition of human PC3 cells incubated for 48 hrs by MTS assay. Type of series: functional. The following applies: PC-3, 48 h. In short, it runs like this: (§1)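 MTS viability on PC3 and 22RV1 prostate cancer cells after 48h incubation. […] DMSO control. Triplicates (N=3). One-way ANOVA with Dunnett's test, mean ± SEM, P<0.05.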

Series [9] concerns CWR22R. The series is described as follows: Growth inhibition of human 22Rv1 cells incubated for 48 hrs by MTS assay. The settings on record: 22Rv1, 48 h. The series is classed as functional. In a few lines:
as §1

Series [10] relates to CWR22R. Briefly: Antiproliferative activity human 22Rv1 cells assessed as reduction in Ki67 protein level at GI50 incubated for 48 hrs by DAPI staining based immunofluorescence assay. The series is classed as functional, cell-based.
Series [11] deals with PC-3. The series is described as follows: Antiproliferative activity human PC3 cells assessed as reduction in Ki67 protein level at GI50 incubated for 48 hrs by DAPI staining based immunofluorescence assay. Type of series: functional, cell-based.

Structures are written as SMILES. Values after ≈ are worked out from the molar mass of the structure shown. Active and inactive are the calls of the source. The calls are words filed in the database; no cut-off is given here.

For the compound `CC(C)(C)OC(=O)N1C/C(=C\c2cccc(O)c2)C(=O)/C(=C/c2cccc(O)c2)C1`, the concentration for 50% growth inhibition (GI50) with LoVo came out at 4.1 µg/mL (≈ 10.1 µM); in the series with COLO 205 [4], 11.7 µg/mL (≈ 28.7 µM). Moreover, the results for the RatioGI50 in [1] and in series [2] were 1.6 and 0.5, respectively. Further, in [3], the 50% growth inhibitory concentration (GI50) at 72 h was 6.4 µg/mL (≈ 15.7 µM).
Consider `CC(C)(C)OC(=O)N1C/C(=C\c2ccccc2)C(=O)/C(=C/c2ccccc2)C1`, for which the GI50 in the series on LoVo came out at 6.1 µg/mL (≈ 16.2 µM); in the series with COLO 205 [4] it was 34.7 µg/mL (≈ 92.4 µM). For the same compound, the values for the RatioGI50 in [1] and in series [2] were 2 and 0.4, respectively. The concentration for 50% growth inhibition (GI50) at 72 h in series [3] is 12.4 µg/mL (≈ 33 µM).
As for `COc1ccc(/C=C2\CN(C(=O)OC(C)(C)C)C/C(=C\c3ccc(OC)cc3OC)C2=O)c(OC)c1`, the GI50 in the series on LoVo worked out at 2 µg/mL (≈ 4.04 µM); with COLO 205 [4], 0.84 µg/mL (≈ 1.7 µM). Besides, in series [2], the RatioGI50 was determined as 1.4. In addition, the Activity with COLO 205 [5] amounted to 62%; with COLO 205 [6] it was 35.7%. Further, in series [3], the GI50 at 72 h is 1.2 µg/mL (≈ 2.42 µM).
Consider `CC(C)(C)OC(=O)N1C/C(=C\c2ccccc2C(F)(F)F)C(=O)/C(=C/c2ccccc2C(F)(F)F)C1`, for which the results for the GI50 in the series on LoVo and with COLO 205 [4] were 4.6 µg/mL (≈ 8.99 µM) and 4.5 µg/mL (≈ 8.8 µM), respectively. Besides, the RatioGI50 in series [1] and in series [2] was 1.7 each time. Moreover, the Activity in the series with COLO 205 [5] turned out to be 35%; with COLO 205 [6], 31.5%. This compound also returned an IC50 in [7] of 27.2 µg/mL (≈ 53.2 µM). Moreover, the 50% growth inhibitory concentration (GI50) at 72 h in [3] stood at 7.6 µg/mL (≈ 14.9 µM).
In the case of `COc1cc(/C=C2\CN(C(=O)OC(C)(C)C)C/C(=C\c3ccc(O)c(OC)c3)C2=O)ccc1O`, the concentration for 50% growth inhibition (GI50) in the series with LoVo stood at 9.6 µg/mL (≈ 20.5 µM); in the series on COLO 205 [4], 27.4 µg/mL (≈ 58.6 µM). In addition, the RatioGI50 in series [1] worked out at 1.9; in series [2], 0.7. Further, the GI50 at 72 h in series [3] worked out at 18.3 µg/mL (≈ 39.1 µM).
`CC(=O)O[C@@]12CO[C@@H]1C[C@H](O)[C@@]1(C)C(=O)[C@H](O)C3=C(C)[C@@H](OC(=O)[C@H](O)[C@@H](NC(=O)OC(C)(C)C)c4ccccc4)C[C@@](O)([C@@H](OC(=O)c4ccccc4)[C@H]21)C3(C)C` [DOCETAXEL ANHYDROUS]: the figures for the GI50 with PC-3 [8] and in the series on CWR22R [9] were 0.009 µg/mL (≈ 0.0111 µM) and 0.006 µg/mL (≈ 0.00743 µM), respectively. Further, the result with CWR22R [10] and in the series with PC-3 [11] was Active.
Regarding `COc1cc(/C=C/C(=O)CC(=O)/C=C/c2ccc(O)c(OC)c2)ccc1O` [CURCUMIN], the 50% growth inhibitory concentration (GI50) in the series with LoVo came out at 4.3 µg/mL (≈ 11.7 µM); in the series on PC-3 [8], 13.8 µg/mL (≈ 37.5 µM); with CWR22R [9] it was 14.3 µg/mL (≈ 38.8 µM); in the series on COLO 205 [4], 12.7 µg/mL (≈ 34.5 µM). Also, the half-inhibitory concentration (IC50) in [7] was 7.7 µg/mL (≈ 20.9 µM). In [3], the GI50 at 72 h was found to be 7.2 µg/mL (≈ 19.5 µM). For the same compound, the result with CWR22R [10] and with PC-3 [11] was Active.
For `COc1cc(/C=C/C(=O)/C=C/c2ccc(O)c(OC)c2)ccc1O`, the GI50 with LoVo stood at 10 µg/mL (≈ 30.6 µM); in the series on PC-3 [8], 24.8 µg/mL (≈ 76 µM); with CWR22R [9], 22.7 µg/mL (≈ 69.6 µM); with COLO 205 [4] it was 19.4 µg/mL (≈ 59.4 µM). Further, the RatioGI50 in series [1] came to 1.5; in series [2], 0.8. Besides, the 50% growth inhibitory concentration (GI50) at 72 h in series [3] amounted to 15.1 µg/mL (≈ 46.3 µM). Also, the outcome in the series with CWR22R [10] was Active.
In the case of `CC[C@@]1(O)C(=O)OCc2c1cc1n(c2=O)Cc2cc3ccccc3nc2-1` [CAMPTOTHECIN], the Activity was determined as 37.3% with COLO 205 [5] and 59.3% in the series on COLO 205 [6].
For the compound `CC(C)(C)OC(=O)N1C/C(=C\c2ccc(O)cc2)C(=O)/C(=C/c2ccc(O)cc2)C1`, the GI50 in the series on LoVo is 3.5 µg/mL (≈ 8.59 µM); in the series on PC-3 [8] it was 22.9 µg/mL (≈ 56.2 µM); in the series on CWR22R [9], 17.1 µg/mL (≈ 42 µM); in the series with COLO 205 [4], 20.9 µg/mL (≈ 51.3 µM). Besides, the RatioGI50 in series [1] is listed as 1.8; in series [2], 0.3. For the same compound, the GI50 at 72 h in [3] turned out to be 6.4 µg/mL (≈ 15.7 µM). For the same compound, the result in the series on CWR22R [10] and in the series with PC-3 [11] was Active.
